From PubChem
In the library only some 1.5% were active in any assay of this set; here they are far more common.
CCR6 antagonist = blocks CCL20-driven beta-arrestin recruitment at human CCR6; AID 493098; CHO-K1 CCR6 PathHunter beta-arrestin, luminescence, CCL20-stimulated; 0.49% of 340,000 active; inhibition, % at 20 µM;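 active = compounds whose inhibition of the agonist-driven luminescence signal at 20 µM reaches about 50%, limit read from the data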;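 also: cells stimulated with CCL20 at 14 nM final; plate controls were DMSO with CCL20 for no effect and DMSO without agonist for full effect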
Target sequence (P51684 whole entry, looked up): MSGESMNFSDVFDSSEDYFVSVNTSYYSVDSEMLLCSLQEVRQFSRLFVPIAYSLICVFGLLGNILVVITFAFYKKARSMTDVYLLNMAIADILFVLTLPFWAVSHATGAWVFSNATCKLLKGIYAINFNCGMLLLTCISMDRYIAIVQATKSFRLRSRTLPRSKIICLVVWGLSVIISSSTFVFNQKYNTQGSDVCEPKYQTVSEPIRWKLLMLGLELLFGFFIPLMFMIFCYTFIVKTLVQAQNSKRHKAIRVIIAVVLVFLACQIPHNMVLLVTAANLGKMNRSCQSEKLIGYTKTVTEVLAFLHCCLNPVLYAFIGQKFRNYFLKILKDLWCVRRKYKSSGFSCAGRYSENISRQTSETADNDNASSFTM
APJ antagonist = APJ receptor antagonism; P35414; CHO-K1 APJ beta-arrestin complementation, luminescence; inhibition, % at 20 µM; 0.32% of 330,000 active; AID 2521;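 active = inhibition above about 40% at 20 µM, limit read from the data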;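 also: cells challenged with 10 nM apelin-13 agonist together with compound; plate controls were apelin-13 plus DMSO wells for no effect and DMSO wells lacking apelin-13 for full effect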
EBI2 antag = blocks human EBI2 receptor beta-arrestin signaling; P32249; EBI2 beta-arrestin recruitment, luminescence, 7a,25-OHC stimulated; inhibition, % at 5 µM; 0.81% of 360,000 active; AID 651636; in the data active = inhibition above about 38%;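 also: enzyme fragment complementation signal reports receptor beta-arrestin coupling in cells; 0% = agonist plus DMSO wells and 100% = wells without agonist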
CXCR6 inh = blocks human CXCR6 beta-arrestin recruitment; 0.36% of 360,000 active; inhibition, % at 20 µM; O00574; CHO-K1 PathHunter CXCR6 beta-arrestin, luminescence; in the data active = inhibition above about 34%, passing the limit was not always enough;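 also: antagonist mode with CXCL16 agonist at 10 nM final; 0% = 10 nM CXCL16 with DMSO and 100% = unstimulated wells without agonist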
Target sequence (O00574 whole entry, looked up): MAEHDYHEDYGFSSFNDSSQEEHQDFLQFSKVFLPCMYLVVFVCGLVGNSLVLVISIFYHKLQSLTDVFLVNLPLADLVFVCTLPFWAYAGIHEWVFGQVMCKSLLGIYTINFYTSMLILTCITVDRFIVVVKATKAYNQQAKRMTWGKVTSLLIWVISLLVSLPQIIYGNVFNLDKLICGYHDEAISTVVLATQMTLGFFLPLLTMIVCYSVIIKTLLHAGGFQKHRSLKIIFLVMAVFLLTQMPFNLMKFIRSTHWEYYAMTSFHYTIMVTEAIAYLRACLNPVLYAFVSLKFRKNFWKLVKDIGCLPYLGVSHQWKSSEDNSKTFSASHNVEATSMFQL
APJ agonist = APJ receptor agonism; activation, % at 20 µM; P35414; 0.11% of 330,000 active; CHO-K1 APJ PathHunter beta-arrestin, luminescence; 0% DMSO wells, 100% apelin; AID 2520;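 active = activation more than six SD over the plate average, tested at 20 µM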;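 also: 0% = DMSO alone and 100% = apelin-13 at 10 nM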
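Incubation: overnight seeding, 90 min compound at 25 °C, 1 h detection; test system: PathHunter CHO-K1 APJ (AGTRL-1) beta-arrestin reporter cells; amount: 1000 cells/well; doses: one dose, 20 µM compound, 1% DMSO; measured by: beta-gal luminescence; measure: agonist-driven arrestin binding to APJ; benchmarks: negative DMSO alone, positive Apelin-13 at 10 nM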
EBI2 antag conf = EBI2 (human) antagonism, single concentration confirmation; shares compounds with EBI2 antag; EBI2 beta-arrestin luminescence, 7a,25-OHC antagonism; inhibition, % at 5 µM; 29% of 2,400 active; AID 651997;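 active = inhibition of at least 50%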
EBI2 ag = EBI2 agonism counter-screen; activation, % at 5 µM; shares compounds with EBI2 antag; 2,400 tested, under 10 active; EBI2-expressing cells, agonist mode, luminescence, 60 min; 0% vehicle, 100% 7α,25-dihydroxycholesterol control;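 active = activation of at least 50%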
bGal cs = inhibits E. coli beta-galactosidase, counter-screen for EBI2 antagonists; shares compounds with EBI2 antag; purified beta-galactosidase, luminescent Galacton Star, 15 min; inhibition, % at 5 µM; 1% of 2,400 active; AID 652176;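 active = replicate-average signal at least 3 plate SD below neutral wells, shown as high inhibition, flagging enzyme-inhibiting false positives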;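 also: 0% = DMSO wells with enzyme and 100% = wells lacking enzyme; higher means stronger loss of beta-gal luminescence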
* = called active by the depositor; · = no result shown.

SMILES | CCR6 antagonist | APJ antagonist | EBI2 antag | CXCR6 inh | APJ agonist | EBI2 antag conf | EBI2 ag | bGal cs
CC(C)c1ccc(S(=O)(=O)N2CCN(C(=O)c3cc(-c4ccccc4)n[nH]3)CC2)cc1 | 21 | -52 | 75* | 8 | -3 | 34 | -1 | -12
O=C(COc1ccccc1)NNC(=O)c1cc2ccccc2o1 | -9 | 8 | 1 | 2 | 3 | · | · | ·
COC(=O)c1ccc(Oc2ccc(S(=O)(=O)N3CCCCC3)cc2N)cc1 | 15 | 5 | 35* | 0 | -1 | 14 | 0 | 5
COc1ccccc1N1CCN(CCN2C(=O)C3CCCCN3C2=O)CC1 (centres undefined) | -2 | 8 | -7 | 6 | -2 | · | · | ·
CN1CCN(C(=O)c2cc3cc(Cl)ccc3[nH]2)CC1 | 9 | -12 | 56* | 2 | -2 | 32 | 1 | 3
CC1(C)C(c2ccccc2)=NC(c2ccccc2)N1O (centres undefined) | 40 | 8 | -1 | 14 | -3 | · | · | ·
CN(C)c1ccc(CC(=O)N2CCCCC2c2cc(C(=O)Nc3cccc(C#N)c3)no2)cc1 (centres undefined) | · | · | -1 | 5 | · | · | · | ·
Cc1ccc(S(=O)(=O)N[C@@H](CC(C)C)C(=O)N2CCC(C(=O)N[C@@H](Cc3ccccc3)C(=O)O)CC2)cc1 | 4 | 16 | -5 | 5 | -3 | · | · | ·
C(=C\c1ccccc1)/CN1CCN(C(c2cccc3ccccc23)c2nnnn2Cc2ccccc2)CC1 (centres undefined) | · | · | 64* | 12 | · | 31 | 1 | 7
CCC(C)(C)C1CCC(=NNC(=S)Nc2ccccc2)CC1 (centres undefined) | 31 | 8 | 11 | 7 | -5 | · | · | ·
COc1ccc(C(O)P(=O)(OC(C)C)OC(C)C)c(OC)c1 (centres undefined) | 1 | 9 | 5 | 6 | 1 | · | · | ·
Cc1ccccc1OCC(=O)NNC(=O)C1CCN(c2ncnc3sc(C)c(C)c23)CC1 | -9 | -14 | 50* | -13 | 4 | 20 | 1 | 6
COC(=O)c1cc2c(ccn2-c2ccc(F)cc2)n1Cc1ccc(OC)cc1 | 26 | 6 | 44* | 8 | 2 | 19 | 0 | 5
CCn1c(SCC(=O)NC2CCCCC2)nnc1-c1cccs1 | 0 | 17 | -6 | 0 | -1 | · | · | ·
COCCOC(=O)c1c(NC(=O)CN(C)c2ccccc2)sc(C(N)=O)c1C | 1 | -3 | 88* | 7 | -3 | 54* | 3 | 11
CCOC(=O)c1c(S(=O)(=O)Nc2ccc(F)cc2C)c(C)n(C)c1C | 20 | 19 | 6 | 5 | -3 | · | · | ·
c1ccc(-c2csc(Nc3ccc4c(c3)OCO4)n2)cc1 | · | · | 44* | -5 | · | 47 | 1 | 6
CCCN1C[C@@H](C)[C@@H](OC)CN(C)C(=O)c2ccc(NC(=O)c3cccc(F)c3)cc2OC[C@H]1C | · | · | -7 | · | · | · | · | ·
O=C(Cc1ccc(F)cc1)N[C@@H]1c2ccccc2CC[C@@H]1OCc1ccccc1 | 20 | · | 8 | 12 | · | · | · | ·
Cc1ccc(/C=C/C(=O)OCC(=O)NC(=O)NCc2ccccc2)cc1 | 8 | -16 | 46* | 8 | -2 | 14 | -1 | -7
COc1ccc(OCC(=O)N2CCC3(CC2)CC(=O)c2ccccc2O3)cc1 | 6 | -45 | 77* | 5 | -3 | 61* | 1 | 6
CCc1c(C)c2ccc(OCC(=O)NCC3CCC(C(=O)O)CC3)c(C)c2oc1=O (centres undefined) | -15 | -77 | -5 | -8 | 1 | · | · | ·
Cc1ccc(/C=C/C(=O)NC(=S)N2CCN(C)CC2)cc1 | -1 | 4 | 55* | 3 | -1 | 49 | 0 | -14
O=C(NCCc1ccccc1)C1CCN(S(=O)(=O)N2CCCCCC2)CC1 | 10 | 18 | 3 | 5 | -3 | · | · | ·
Cc1ccc(Nc2ccc(C(=O)NC3CCCCC3)cn2)cc1 | 10 | -13 | 84* | -2 | 0 | 58* | 0 | -11
SMILES | CCR6 antagonist | APJ antagonist | EBI2 antag | CXCR6 inh | APJ agonist | EBI2 antag conf | EBI2 ag | bGal cs
N#C/C(=C\c1ccccc1)C(=O)Nc1cc(S(=O)(=O)N2CCOCC2)ccc1N1CCCC1 | 20 | 4 | 75* | 0 | 7 | 66* | -1 | -13
O=C(C1=C[C@H](c2csc3ccccc23)C[C@H](OCc2ccc(CO)cc2)O1)N1CCN(Cc2ccccc2)CC1 | 14 | -23 | 33 | 12 | 4 | · | · | ·
O=CN1CCN(C(=O)c2cc3cc(Cl)ccc3[nH]2)CC1 | -7 | 9 | 59* | -4 | 0 | 39 | -2 | -7
N#Cc1ccc(/C=N/NC(=S)Nc2ccc(S(=O)(=O)N3CCOCC3)cc2)cc1 | 21 | -2 | 54* | 14 | 0 | 26 | -1 | -2
O=C(CS)Nc1ccc2ccccc2c1 | 8 | · | 40* | -6 | · | 26 | 0 | 3
COc1cc(-c2ccc3c(=O)c4ccccc4sc3c2)cc(OC)c1OC | -8 | 1 | 44* | -6 | -2 | 27 | -1 | -10
Cc1cc(=O)[nH]c(NN=C2CCCCC2C)n1 (centres undefined) | 2 | · | -1 | 6 | · | · | · | ·
Cc1c(C(=O)NCCNc2ncc(C(F)(F)F)cc2Cl)cccc1[N+](=O)[O-] | 24 | -5 | 10 | 0 | -1 | · | · | ·
COc1cc(CN2CCN(C(=O)c3ccc(-c4ccccc4)cc3)CC2)cc(OC)c1OC | 8 | -4 | 48* | 10 | -3 | 32 | 0 | 8
CCOc1ccc(NC(=O)C(=O)NCCN2CCN(C(=O)c3ccc(C)cc3)CC2)cc1 | -3 | 3 | 8 | -3 | -1 | · | · | ·
CCOc1ccc(N2CC(C(=O)Nc3ccc(S(=O)(=O)NCC4CCCO4)cc3)CC2=O)cc1 (centres undefined) | -1 | 4 | 51* | -13 | 0 | 27 | 1 | 7
COc1ccc(-c2cnc(N)nc2-c2ccc(OC)cc2O)cc1 | 2 | -9 | 81* | -6 | 0 | 44 | 0 | -9
CCOc1ccc(-c2nc(N)nc(C)c2-c2ccc(Cl)cc2)c(O)c1 | -3 | -6 | 55* | -6 | -2 | 35 | 0 | 0
COc1cccc(-c2cc(C(=O)N3CCN(S(=O)(=O)c4ccccc4)CC3)[nH]n2)c1 | -1 | -37 | 35 | -4 | -2 | · | · | ·
COC(=O)C1CCN(C(=O)COc2ccc(Cl)cc2)CC1 | -3 | 7 | 62* | 2 | 1 | 57* | 1 | 10
O=C(Nc1cccc(S(=O)(=O)N2CCCCC2)c1)C1CCN(C(=O)c2ccc(Cl)cc2)CC1 | 10 | 27 | 42 | -4 | 2 | · | · | ·
